A short description of assay [1]: hit retest on RPL19A-GFP reporter strain – cell-based, S. cerevisiae, flow cytometry, cherry picks, mother/daughter gates, confirmation (AID 2270;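 active = GFP response below 50% of the DMSO control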). The settings on record: 3 h, at 10 µM, stronger effect = lower value, 100 = same GFP as DMSO wells.
Assay [2] is described as follows: yeast TOR pathway reporter LAP4-GFP change – cell-based, cherry picks, flow cytometry, mother/daughter gates, confirmation (AID 2271;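 active = GFP response above 150% of the DMSO control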;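 note: ratio of sample to DMSO plate mean so 100% equals DMSO level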). As to conditions: S. cerevisiae LAP4-GFP strain, 3 h, at 10 µM, stronger effect = higher value, 100 means same as DMSO control. A digest of the protocol:
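Material: Alexa Fluor 633-labelled Saccharomyces cerevisiae GFP-fusion strain, single-plex | Amount: Yeast cells seeded at OD600 of 0.2 | Buffer or medium: SC growth medium | Schedule: 3 h exposure, 30 °C | Measured by: HT flow cytometry, GFP fluorescence channel | Evaluation: % GFP response vs DMSO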
(Flow cytometry measures light scatter and fluorescence of single cells or particles in a stream.)

A short description of assay [3]: TOR pathway reporter MEP2-GFP, retest of hits – S. cerevisiae, flow cytometry GFP, cherry picks, confirmation (AID 2272;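 active = GFP response above 150% of the DMSO control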;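 note: ratio of well signal to plate DMSO mean so 100% equals DMSO level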). The settings on record: S. cerevisiae MEP2-GFP strain, 3 h, at 10 µM, stronger effect = higher value.
Assay [4] can be described thus: yeast AGP1-GFP fluorescence change, single-dose – cell-based, flow cytometry, S. cerevisiae, cherry picks, confirmation (AID 2273).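 Note: median GFP channel fluorescence over the whole cell population gate.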 As to conditions: S. cerevisiae AGP1-GFP strain, 3 h, at 10 µM.
A short description of assay [5]: TOR pathway CIT2 reporter hit retest – S. cerevisiae, GFP fusion, cherry picks, mother/daughter gates, confirmation (AID 2274). The settings on record: S. cerevisiae CIT2-GFP strain, flow cytometry, 3 h, at 10 µM, stronger effect = higher value.
Where [6] appears, read: measured here: daughter cell gate.
Setting [7] is: measured here: mother cell gate.
Setting [8] is: measured here: daughter cell gate response.
[9] abbreviates: measured here: mother cell gate response.

The structures appear in SMILES notation. Activity calls are given as the source filed them.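 Rule for the calls, unless noted: active = GFP response above 150% of the DMSO level; inconclusive = fewer than 70 events counted for a yeast strain; inactive = the rest.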

For the molecule `CCOc1cc(/C=C2\N=C(C)OC2=O)cc(Cl)c1OCC(=O)OC`, the GFP response vs DMSO in assay [1] was 105% (inactive); in assay [1] (setting [6]), 106%; in assay [1] (setting [7]) it was 101%; in assay [3], 101% (inactive). For the same molecule, the figures for the GFP response relative to DMSO in assay [2], in assay [2] (setting [8]) and in assay [2] (setting [9]) were 122% (inactive), 120% and 125%, respectively. For the same molecule, the GFP response, % of DMSO in assay [4] was 92.4% (inactive); in assay [5], 93% (inactive); in assay [5] (setting [6]) it was 95.6%; in assay [5] (setting [7]), 90.7%.

With `CC(C)c1ccc(C(=O)N/N=C/c2cccc(Cl)c2Cl)cc1`, the GFP response vs DMSO is 93.4% (inactive) in assay [1], 88% in assay [1] (setting [6]), 92.6% in assay [1] (setting [7]) and 103% (inactive) in assay [3]. For the same molecule, the GFP response relative to DMSO in assay [2] is 112% (inactive); in assay [2] (setting [8]) it was 110%; in assay [2] (setting [9]) it was 116%. Further, the GFP response, % of DMSO in assay [4] is 95.7% (inactive); in assay [5], 87.2% (inactive); in assay [5] (setting [6]), 83%; in assay [5] (setting [7]), 85.8%.

Consider `CNC(=O)/C(C#N)=C/c1c(N(Cc2ccccc2)Cc2ccccc2)nc2c(C)cccn2c1=O`, for which the GFP response vs DMSO was 97.2% (inactive) in assay [1], 98.1% in assay [1] (setting [6]), 97.8% in assay [1] (setting [7]) and 112% (inactive) in assay [3]. Also, the GFP response relative to DMSO was 94.4% (inactive) in assay [2], 95.9% in assay [2] (setting [8]) and 93.1% in assay [2] (setting [9]). In addition, the GFP response, % of DMSO in assay [4] was 103% (inactive); in assay [5], 106% (inactive); in assay [5] (setting [6]), 108%; in assay [5] (setting [7]) it was 104%.

Regarding `Cn1c(=O)c(C(=O)Nc2ncccc2O)c(O)c2ccccc21`, the GFP response vs DMSO in assay [1] is 95.3% (inactive); in assay [1] (setting [6]), 93.9%; in assay [1] (setting [7]), 91.8%; in assay [3], 145% (inactive). Also, the GFP response relative to DMSO in assay [2] is 100% (inactive); in assay [2] (setting [8]), 91.3%; in assay [2] (setting [9]), 90.3%. Moreover, the GFP response, % of DMSO in assay [4] was 99.8% (inactive); in assay [5] it was 90.3% (inactive); in assay [5] (setting [6]) it was 90.5%; in assay [5] (setting [7]) it was 88.2%.

Consider `CCc1c(C)c2cc(Cl)c(O)c(CN(C)C)c2oc1=O`, for which the GFP response vs DMSO is 95.1% (inactive) in assay [1], 95.6% in assay [1] (setting [6]), 94.8% in assay [1] (setting [7]) and 106% (inactive) in assay [3]. For the same molecule, the GFP response relative to DMSO in assay [2] is 95.3% (inactive); in assay [2] (setting [8]) it was 99%; in assay [2] (setting [9]) it was 93.4%. In addition, the GFP response, % of DMSO in assay [4] is 93.9% (inactive); in assay [5] it was 95.8% (inactive); in assay [5] (setting [6]), 95.8%; in assay [5] (setting [7]), 94.9%.

`COC(=O)Cn1nc(-c2ccccc2)c2cc(Cl)ccc21`: the GFP response vs DMSO is 101% (inactive) in assay [1], 100% in assay [1] (setting [6]), 101% in assay [1] (setting [7]) and 109% (inactive) in assay [3]. Further, the figures for the GFP response relative to DMSO in assay [2], in assay [2] (setting [8]) and in assay [2] (setting [9]) were 104% (inactive), 104% and 104%, respectively. In addition, the GFP response, % of DMSO is 102% (inactive) in assay [4], 114% (inactive) in assay [5], 116% in assay [5] (setting [6]) and 112% in assay [5] (setting [7]).

`COc1ccc(OC(=O)c2cccc(S(=O)(=O)N3CCCC3)c2)cc1`: the GFP response vs DMSO is 96.6% (inactive) in assay [1], 95.4% in assay [1] (setting [6]), 96.1% in assay [1] (setting [7]) and 105% (inactive) in assay [3]. For the same molecule, the GFP response relative to DMSO was 90.2% (inactive) in assay [2], 91.2% in assay [2] (setting [8]) and 89.7% in assay [2] (setting [9]). In addition, the GFP response, % of DMSO in assay [4] was 96.4% (inactive); in assay [5] it was 103% (inactive); in assay [5] (setting [6]), 103%; in assay [5] (setting [7]), 101%.

In the case of `CCc1noc(C)c1C(=O)Nc1nc(-c2ccc(Cl)cc2Cl)cs1`, the GFP response vs DMSO is 95.6% (inactive) in assay [1], 95.6% in assay [1] (setting [6]), 94% in assay [1] (setting [7]) and 103% (inactive) in assay [3]. Moreover, the GFP response relative to DMSO was 97.7% (inactive) in assay [2], 96% in assay [2] (setting [8]) and 97.4% in assay [2] (setting [9]). The GFP response, % of DMSO in assay [4] was 96.1% (inactive); in assay [5] it was 94.4% (inactive); in assay [5] (setting [6]), 97.6%; in assay [5] (setting [7]), 93.8%.

As for `CN(c1ccccc1)S(=O)(=O)c1ccc(C(=O)Nc2nnc(-c3ccc(F)cc3)o2)cc1`, the GFP response vs DMSO in assay [1] is 99.1% (inactive); in assay [1] (setting [6]) it was 102%; in assay [1] (setting [7]), 98.6%; in assay [3] it was 149% (inactive). Besides, the GFP response relative to DMSO in assay [2] is 122% (inactive); in assay [2] (setting [8]) it was 128%; in assay [2] (setting [9]) it was 120%. The GFP response, % of DMSO in assay [4] was 106% (inactive); in assay [5], 131% (inactive); in assay [5] (setting [6]), 133%; in assay [5] (setting [7]), 128%.

As for `O=C1c2ccsc2SCCN1Cc1ccc(F)cc1`, the GFP response vs DMSO in assay [1] is 97% (inactive); in assay [1] (setting [6]), 94.4%; in assay [1] (setting [7]), 100%; in assay [3], 90.5% (inactive). In addition, the GFP response relative to DMSO in assay [2] is 111% (inactive); in assay [2] (setting [8]) it was 110%; in assay [2] (setting [9]), 113%. For the same molecule, the GFP response, % of DMSO in assay [4] was 97.3% (inactive); in assay [5] it was 100% (inactive); in assay [5] (setting [6]), 103%; in assay [5] (setting [7]), 89.5%.

As to `Cc1ccc(S(=O)(=O)Cc2cc(F)c([N+](=O)[O-])cc2[N+](=O)[O-])cc1`, the GFP response vs DMSO in assay [1] was 74.2% (inactive); in assay [1] (setting [6]), 88.4%; in assay [1] (setting [7]), 62.6%; in assay [3] it was 127% (inactive). Moreover, the values for the GFP response relative to DMSO in assay [2], in assay [2] (setting [8]) and in assay [2] (setting [9]) were 251% (active), 146% and 223%, respectively. Moreover, the GFP response, % of DMSO in assay [4] was 105% (inactive); in assay [5] it was 89.7% (inactive); in assay [5] (setting [6]) it was 84.1%; in assay [5] (setting [7]), 72.8%.

`O=C(Nc1cc(Sc2ccccn2)cc([N+](=O)[O-])c1)c1ccc([N+](=O)[O-])cc1`: the GFP response vs DMSO in assay [1] is 97.8% (inactive); in assay [1] (setting [6]) it was 98.4%; in assay [1] (setting [7]), 96.9%; in assay [3], 110% (inactive). For the same molecule, the GFP response relative to DMSO in assay [2] is 98.9% (inactive); in assay [2] (setting [8]), 101%; in assay [2] (setting [9]), 98.4%. The GFP response, % of DMSO in assay [4] is 104% (inactive); in assay [5], 107% (inactive); in assay [5] (setting [6]), 106%; in assay [5] (setting [7]), 106%.

For `CCN(CC(O)Cn1c2ccccc2c2ccccc21)S(=O)(=O)c1ccc(F)cc1` (configuration not stated), the GFP response vs DMSO in assay [1] is 96% (inactive); in assay [1] (setting [6]), 96.5%; in assay [1] (setting [7]), 96.7%; in assay [3], 97.5% (inactive). In addition, the GFP response relative to DMSO is 108% (inactive) in assay [2], 107% in assay [2] (setting [8]) and 108% in assay [2] (setting [9]). Besides, the GFP response, % of DMSO in assay [4] is 95.8% (inactive); in assay [5], 96.4% (inactive); in assay [5] (setting [6]) it was 96.4%; in assay [5] (setting [7]) it was 94.5%.

`CS(=O)(=O)c1nc(-c2cccs2)cc(C(F)(F)F)n1`: the GFP response vs DMSO in assay [1] was 93% (inactive); in assay [1] (setting [6]), 95.2%; in assay [1] (setting [7]) it was 88.6%; in assay [3], 143% (inactive). The figures for the GFP response relative to DMSO in assay [2], in assay [2] (setting [8]) and in assay [2] (setting [9]) were 176% (active), 164% and 180%, respectively. Moreover, the GFP response, % of DMSO is 118% (inactive) in assay [4], 94.4% (inactive) in assay [5], 99.2% in assay [5] (setting [6]) and 89.5% in assay [5] (setting [7]).

Turning to `c1ccc(-c2cccc(-c3ccccn3)n2)nc1`, the GFP response vs DMSO in assay [1] is 92.9% (inactive); in assay [1] (setting [6]), 82.8%; in assay [1] (setting [7]), 96.9%; in assay [3], 106% (inactive). Further, the GFP response relative to DMSO was 258% (active) in assay [2], 210% in assay [2] (setting [8]) and 268% in assay [2] (setting [9]). Moreover, the GFP response, % of DMSO in assay [4] is 89% (inactive); in assay [5], 97.8% (inactive); in assay [5] (setting [6]), 87.2%; in assay [5] (setting [7]), 100%.

For the molecule `COCc1nnc(NC(=O)c2ccc(S(=O)(=O)N3CCCCCC3)cc2)o1`, the GFP response vs DMSO in assay [1] is 105% (inactive); in assay [1] (setting [6]), 99.8%; in assay [1] (setting [7]), 105%; in assay [3], 107% (inactive). Moreover, the values for the GFP response relative to DMSO in assay [2], in assay [2] (setting [8]) and in assay [2] (setting [9]) were 105% (inactive), 97.5% and 107%, respectively. The GFP response, % of DMSO in assay [4] is 101% (inactive); in assay [5] it was 97.3% (inactive); in assay [5] (setting [6]), 97.4%; in assay [5] (setting [7]), 96.8%.

Take `CC(C)c1nnc(SCC(=O)N2CCc3ccccc32)n1C`: the GFP response vs DMSO in assay [1] is 102% (inactive); in assay [1] (setting [6]), 101%; in assay [1] (setting [7]) it was 101%; in assay [3], 102% (inactive). Besides, the results for the GFP response relative to DMSO in assay [2], in assay [2] (setting [8]) and in assay [2] (setting [9]) were 96.2% (inactive), 95.6% and 99.3%, respectively. The GFP response, % of DMSO in assay [4] was 97.6% (inactive); in assay [5] it was 97.8% (inactive); in assay [5] (setting [6]), 98.1%; in assay [5] (setting [7]) it was 96.6%.

The values above are taken from PubChem BioAssay.
